From ChEMBL document CHEMBL3286242, “Design, synthesis and biological evaluation of arylcinnamide hybrid derivatives as novel anticancer agents” (Eur J Med Chem, 2014)
Activity calls are given as the source filed them. No cut-off for these calls is given here.

Key:
[1] = tested on: L1210; experiment: Cytotoxicity against mouse L1210 cells; assay type: functional, cell-based
[2] = tested on: LoVo; experiment: Cytotoxicity against human LoVo cells assessed as growth inhibition after 72 hrs by MTT assay; assay type: functional, cell-based
[3] = tested on: HeLa; experiment: Induction of apoptosis in human HeLa cells assessed as reduction in Mcl-1 protein expression at 2.5 uM after 48 hrs by Western blotting analysis; assay type: functional, cell-based
How it was run: (§1)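 HeLa cells treated at indicated concentrations and times; washed in cold PBS, lysed 30 min at 0 °C, cleared at 15 000 × g; 20 μg protein resolved on 7.5–15% gradient SDS-PAGE, blotted to PVDF, primary antibodies 2 h room temperature, peroxidase secondary 60 min, ECL detection; β-actin reprobe for loading.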

[4] = tested on: HeLa; experiment: Induction of apoptosis in human HeLa cells assessed as reduction in Bcl-2 protein expression at 1 to 2.5 uM by Western blotting analysis; assay type: functional, cell-based; conditions: TDE = time-dependent effect; how it was run: as §1
[5] = tested on: HeLa; experiment: Induction of apoptosis in human HeLa cells assessed as reduction in Bcl-2 protein expression at 1 to 2.5 uM after 48 hrs by Western blotting analysis; assay type: functional, cell-based; how it was run: as §1
[6] = tested on: HeLa; experiment: Cytotoxicity against human HeLa cells assessed as growth inhibition after 72 hrs by MTT assay; assay type: functional, cell-based
[7] = tested on: HeLa; experiment: Induction of apoptosis in human HeLa cells assessed as caspase-3 activation after 24 to 48 hrs by Western blotting analysis; assay type: functional, cell-based; how it was run: as §1
[8] = Cytotoxicity against human SEM cells assessed as growth inhibition after 72 hrs by MTT assay; assay type: functional, cell-based
[9] = tested on: HeLa; experiment: Induction of apoptosis in human HeLa cells at 0.62 to 5 uM after 24 to 48 hrs by Annexin V/FITC staining-based flow cytometry; assay type: functional, cell-based
How it was run: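 HeLa cells treated 24 or 48 h at indicated concentrations, then stained with annexin-V-FITC plus PI; flow cytometry with 488 nm excitation, 525 and 585 nm emission; live, early/late apoptotic and necrotic populations distinguished; means of three independent experiments.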

[10] = Cytotoxicity against human CEM/VBL100 cells assessed as growth inhibition after 72 hrs by MTT assay; assay type: functional, cell-based; conditions: CEM/VBL100, 72 h
[11] = tested on: HeLa; experiment: Induction of apoptosis in human HeLa cells assessed as GSH depletion at 1 to 2.5 uM after 24 hrs by CMFDA staining-based flow cytometry in presence of N-acetylcysteine; assay type: functional, cell-based
How it was run: (§2)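 HeLa cells treated 24 h with compound, alone or with 100 μM NAC; harvested and loaded with 5 μM CMFDA, 30 min at 37 °C; intracellular GSH read as CMFDA fluorescence by flow cytometry; means ± SEM.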

[12] = tested on: CCRF-CEM; experiment: Resistance ratio of IC50 for human CEM/VBL100 cells to IC50 for human CEM cells; assay type: functional
How it was run: (§3)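 Ratio of IC50 in resistant line to IC50 in parental line (CEMVbl-100/CEM; LoVoDoxo/LoVo), each IC50 from 72 h MTT dose–response curves, ≥3 independent experiments.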

[13] = tested on: Jurkat; experiment: Cytotoxicity against human Jurkat cells assessed as growth inhibition after 72 hrs by MTT assay; assay type: functional, cell-based
[14] = tested on: HeLa; experiment: Cell cycle arrest in human HeLa cells assessed as accumulation at G2/M phase after 24 hrs by propidium iodide staining-based flow cytometry; assay type: functional
How it was run: (§4)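 HeLa cells in exponential growth (2.5 × 10^5) treated 24 h at various concentrations; ethanol-fixed (70%, ice-cold), lysed with RNase A/0.1% Triton X-100, PI-stained; DNA content by flow cytometry, phase percentages from DNA histograms.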

[15] = tested on: PBMC; experiment: Cytotoxicity against human resting PBMC assessed as growth inhibition after 72 hrs by MTT assay; assay type: cell-based
How it was run: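 Healthy-donor PBMC from Lymphoprep gradient, rested overnight in RPMI-1640/10% FBS; non-adherent cells at 5 × 10^5 cells/mL without PHA, treated 72 h with varying concentrations; viability by MTT; IC50 mean ± SEM, three separate experiments.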

[16] = tested on: PBMC; experiment: Cytotoxicity against human PHA-stimulated PBMC assessed as growth inhibition after 72 hrs by MTT assay; assay type: functional, cell-based
[17] = tested on: CCRF-CEM; experiment: Cytotoxicity against human CEM cells assessed as growth inhibition after 72 hrs by MTT assay; assay type: functional, cell-based
[18] = Cytotoxicity against human LoVo/DX cells assessed as growth inhibition after 72 hrs by MTT assay; assay type: functional, cell-based
[19] = biological target: Tubulin (Homo sapiens) (UniProt P68371+Q9H4B7+P0DPH7+P68366+Q13509+Q71U36+P04350+Q3ZCM7+P07437+P68363+Q9BQE3+Q6PEY2+Q13885+Q9BVA1+Q9BUF5); experiment: Inhibition of tubulin polymerization in human HeLa cells assessed as microtubule disruption at 2.5 to 5 uM after 24 hrs by immunofluorescence microscopy relative to untreated control; assay type: cell-based
How it was run: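 HeLa cells exposed 24 h to 2.5 or 5.0 μM versus untreated; fixed in cold 4% formaldehyde 15 min, stained with anti-β-tubulin monoclonal (1:1000) and Alexa secondary (1:2000), DAPI counterstain; imaged by confocal microscopy at 20×.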

[20] = tested on: HeLa; experiment: Induction of apoptosis in human HeLa cells assessed as caspase-3 activation at 1 to 2.5 uM by Western blotting analysis; assay type: functional, cell-based; conditions: TDE = time-dependent effect; how it was run: as §1
[21] = tested on: HeLa; experiment: Cell cycle arrest in human HeLa cells assessed as reduction in S phase after 24 hrs by propidium iodide staining-based flow cytometry; assay type: functional; how it was run: as §4
[22] = tested on: LoVo; experiment: Resistance ratio of IC50 for human LoVo/DX cells to IC50 for human LoVo cells; assay type: functional; how it was run: as §3
[23] = tested on: HeLa; experiment: Induction of apoptosis in human HeLa cells assessed as PARP cleavage at 1 to 2.5 uM by Western blotting analysis; assay type: functional, cell-based; conditions: TDE = time-dependent effect; how it was run: as §1
[24] = biological target: Tubulin (Bos taurus) (UniProt Q6B856+Q862L2+Q862F3); experiment: Inhibition of bovine brain tubulin polymerization at 20 uM by turbidimetry
How it was run: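 Purified bovine brain tubulin (10 μM) preincubated with compound in glutamate buffer at 30 °C, cooled to 0 °C, GTP added, then warmed to 30 °C in cuvettes; assembly followed turbidimetrically; concentrations up to 20 μM.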

[25] = tested on: HeLa; experiment: Induction of DNA damage in human HeLa cells assessed as increase in gammaH2A.X protein expression at 1 to 2.5 uM after 48 hrs by Western blotting analysis; assay type: functional, cell-based
[26] = tested on: HeLa; experiment: Induction of apoptosis in human HeLa cells assessed as GSH depletion after 24 hrs by CMFDA staining-based flow cytometry; assay type: functional, cell-based; how it was run: as §2
[27] = tested on: HT-29; experiment: Cytotoxicity against human HT-29 cells assessed as growth inhibition after 72 hrs by MTT assay; assay type: functional, cell-based; conditions: HT-29, 72 h
[28] = tested on: MCF7; experiment: Cytotoxicity against human MCF7 cells assessed as growth inhibition after 72 hrs by MTT assay; assay type: functional, cell-based; conditions: MCF7, 72 h
[29] = tested on: HeLa; experiment: Induction of apoptosis in human HeLa cells assessed as PARP cleavage after 24 to 48 hrs by Western blotting analysis; assay type: functional, cell-based; how it was run: as §1
[30] = tested on: HeLa; experiment: Induction of apoptosis in human HeLa cells assessed as caspase activation at 2.5 uM after 48 hrs in presence of pan-caspase inhibitor z-VAD.fmk; assay type: functional, cell-based
How it was run: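 HeLa cells given 2.5 μM compound for 48 h with or without 100 μM z-VAD.fmk pan-caspase inhibitor; viability measured; means ± SEM of three independent experiments, Student's t-test.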

[31] = Selectivity ratio of IC50 for human resting PBMC to IC50 for human Jurkat cells; assay type: ADME, cell-based; conditions: resting PBMC versus Jurkat cells, read-out: Ratio IC50
[32] = Selectivity ratio of IC50 for human resting PBMC to IC50 for human CEM cells; assay type: ADME, cell-based, CCRF-CEM; conditions: resting PBMC versus CEM cells, read-out: Ratio IC50
[33] = tested on: HeLa; experiment: Induction of apoptosis in human HeLa cells assessed as caspase-9 activation at 1 to 2.5 uM after 24 to 48 hrs by Western blotting analysis; assay type: functional, cell-based; how it was run: as §1
[34] = tested on: HeLa; experiment: Induction of apoptosis in human HeLa cells assessed as increase in Bid protein expression at 1 uM after 24 hrs by Western blotting analysis; assay type: functional, cell-based
[35] = tested on: HeLa; experiment: Induction of apoptosis in human HeLa cells assessed as increase in Bak protein expression at 1 to 2.5 uM after 24 to 48 hrs by Western blotting analysis; assay type: functional, cell-based
[36] = tested on: HeLa; experiment: Induction of apoptosis in human HeLa cells assessed as increase in Bax protein expression at 1 to 2.5 uM after 24 to 48 hrs by Western blotting analysis; assay type: functional, cell-based
[37] = tested on: HeLa; experiment: Induction of apoptosis in human HeLa cells assessed as caspase-8 activation at 1 to 2.5 uM after 24 to 48 hrs by Western blotting analysis; assay type: functional, cell-based; how it was run: as §1

For `C=C(Br)C(=O)O`, the IC50 [1] was greater than 120000 nM.

For `C=C(Br)C(=O)Nc1cccc(/C=C/C(=O)Nc2ccc(N3CCOCC3)cc2)c1`, the IC50 [2] was 510 nM, the Activity [3] was “Active” and the Activity [4] was “tde”. For the same compound, the Activity [5] was “Active”, the IC50 [6] was 430 nM and the Activity [7] was “Dose-dependent effect”. The IC50 [8] was 57 nM, the Activity [9] was “Active” and the IC50 [10] was 410 nM. For the same compound, the Activity [11] was “inactive”, the “Ratio IC50” value [12] was 0.7 and the IC50 [13] was 40 nM. The Activity [14] was “Dose-dependent effect”, the IC50 [15] was 4000 nM and the IC50 [16] was 500 nM. The IC50 [17] was 610 nM, the IC50 [18] was 1050 nM and the inhibition [19] was “inactive”. For the same compound, the Activity [20] was “tde”, the Activity [21] was “Active” and the “Ratio IC50” value [22] was 2. For the same compound, the Activity [23] was “tde”, the inhibition [24] was “inactive” and the Activity [25] was “Active”. For the same compound, the Activity [26] was “Dose-dependent effect”, the IC50 [27] was 1600 nM and the IC50 [28] was 2600 nM. The Activity [29] was “Dose-dependent effect”, the Activity [30] was “inactive” and the selectivity ratio [31] was 10. For the same compound, the selectivity ratio [32] was 10, the Activity [33] was “inactive” and the Activity [34] was “inactive”. The Activity [35] was “inactive”, the Activity [36] was “inactive” and the Activity [37] was “Active”.
